These results are taken from the RNAGym collection of RNA variant scans (doi:10.1126/science.aae0568).

This sample holds only a part of the variants without activity.

B1: tRNA (parent)
chain: GUUCCGUUGGCGUAAUGGUAACGCGUCUCCCUCCUAAGGAGAAGACUGCGGGUUCGAGUCCCGUACGGAACG

The variants in the series derive from B1. Kind of series: yeast fitness relative to wild type (ratio to wild type); higher = fitter; tRNA-Arg(CCU), competitive growth, 37 C, YPD. In short, it runs like this:
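Changes in genotype frequencies gave Darwinian fitness relative to wild type. Frequencies were read by 100-nucleotide paired-end sequencing of gene amplicons before and after pooled Saccharomyces cerevisiae strains, carrying tRNA-Arg(CCU) gene variants at the native locus, were competed in YPD at 37°C for 24 hours in six replicates. A genotype was kept only with ≥ 100 starting reads, and estimates < 0.5 were set to 0.5.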
Regarding GAUACGUUGGCGUAAUGGUAAAGCGUCUCCCUCCUAAGGAGAAGACUGCGGGUUUGAGUCCCGUACGGAACG, the yeast fitness was ≤ 0.5.

As for GAUCCGUUGGCGUAAUGGUAACGCGUCUCCCUCCUGAGGAGAAGACUGAGGGUUCGAGUCCCGUACGGAACG, the yeast fitness was ≤ 0.5.

As to GAUCCGUUGGCGUAAUGGUACCGCGUCUCCGUCCUAAGGAGACGACUGCGGGUUCGAGUCCCGUACGGAACG, the yeast fitness was ≤ 0.5.

As to GAUACGUUGGCGUAAUGGUAACGCGUCUCCCUCCUAAGGAGAAGAGUGCGGAUUCGAGUCCCGUACGGAUCG, the yeast fitness is ≤ 0.5.

For the variant GAUUCGUUGGCGUAAUGGUAACGCGUCUCCCUCCUAAGGAGAACACUGCGGGUUCGAGUCACGUACGGAACG, the yeast fitness was ≤ 0.5.

Turning to GAUGGGUUGGCGUAAUGGUAACGCAUCUCGCUCAUAAGGAGAAGACUGGGGGUUCGAGUCCCGUACGGAACG, the yeast fitness is ≤ 0.5.

On to GAUCCGUUGGCGUAAUGGUGACGCGUCUCCAUCCUAAGGAGAUGACUGCGGGUUCGAGUCACGUACGGAACG, for which the yeast fitness is ≤ 0.5.

As to GAUACAUUGGCGUAAUGGUAACGCGUCUGCCUCCUAAGGAGAAGACUGCGGGUUCGGGUCCCGUACGGAACG, the yeast fitness was ≤ 0.5.

With GAUCCGUUGGCGUAAUGGUAACGCGUCUCCCUCCUAAGGAGAGGACUGCGGGUUCGAGUCCCGUACGGAACG, the yeast fitness came to 0.988.

Turning to GAUCCGUUGGCGUAAUGGUAACGCGUCUCCCUCCUAAGGAGAUGACUGCGGGUUCGAGUCCCGUACGGAACG, the yeast fitness came out at 0.956.

For GAUCCGUUGGCGUAAUGGUGACGCGUCUCCCUCAUAAGGAGAAGACUGUGGGUUCGAGUCCCGUACGGAACG, the yeast fitness is ≤ 0.5.

GAUCCGUUGGCGUAAUGGUAGCGCGUCUGCCUCCUAAGGAGAAGACUGAGGGUUCGAGUCCCGUACAGAACG: the yeast fitness was ≤ 0.5.

GAUCCGUUGGCGUAAUGGUAACGCGUCUCCCUCCUAAGGAGAAGACUGCGGGUUCGAGUCCCGUACGGACCG: the yeast fitness worked out at 1.

For the variant GAUCCGUUGGCGUAAUGGUAACGCGUCUCCCUCCUAAGGAGUAGACUGCGGGUUCGAGUCCCGUACGGAACG, the yeast fitness is 0.864.

With GAUCCGUUGGCGUAAUGGUAACGCGUCUCCCUCCUAAGGAGCAGACUGCGGGUUCGAGUCCCGUACGGAACG, the yeast fitness was 0.818.

In the case of GAUCCGUUGGCGUAAUGGUAACGCGUCUCCCUCCUAAGGAGGAGACUGCGGGUUCGAGUCCCGUACGGAACG, the yeast fitness came out at 0.74.

Regarding GAUCCGUUGGCGUAAUGGUAACGCGUCUCCCUCCUAAGGAGAAGCCUGCGGGUUCGAGUCCCGUACGGACCG, the yeast fitness amounted to 0.758.

As to GAUCCGUUGGCGUAAUGGUAACGCGUCUCCCUCCUAAGGAGAAGCCUGCGGGUUCGAGUCCCGUUCGGAACG, the yeast fitness is 0.624.

GAUCCGUUGGCGUAAUGGUAACGCGUCUCCCUCCUAAGGAGAAGCCUGCGGGUUCGAGUCCCGUCCGGAACG: the yeast fitness came to 0.764.

As to GAUCCGUUGGCGUAAUGGUAACGCGUCUCCCUCCUCAGGAGAAGACUGCGGGUUCGAGUCCCGUACGGAACG, the yeast fitness worked out at 0.518.

As to GAUCCGUUGGCGUAAUGGUAACGCGUCUCCCUCCUUAGGAGAAGACUGCGGGUUCGAGUCCCGUACGGAACG, the yeast fitness was 0.596.

Regarding GAUCCGUUGGCGUAAUGGUUCCGCGUUUCCCUACUAAGGAGAAGACUGCGGGUUCGAGUCCCGUACGGACCG, the yeast fitness is 0.528.

On to GAUCCGUUGGCGUAAUGGUACCGCGUCUUCCUCCUAAGGAGAAGACUGCGGCUUCGAGUCCCGUACGGAACG, for which the yeast fitness was ≤ 0.5.

For the variant GAUGCGUUAGCGUAAUGGUAACGCGUCUCCCUCCUAAGGAGAAAACUGCGGGUCCGAGUCCCGUACGGAACG, the yeast fitness was ≤ 0.5.

For the variant GAUCCGUUGGCGUAAUGGUAACGCGUCUCCCUCCUAAGGAGAAGACUGCGGGUUCGUGUCUCGUAGGGAACG, the yeast fitness was ≤ 0.5.

For GAUCCGUUGGCGUAAUGGUAGCGCGUCUCCCUCCUAAGGAGAACACUGCGGGUUCGAGGCUCGUACGGAACG, the yeast fitness was ≤ 0.5.

On to GAUCCGUUGGCGUAAUGGUAACGCGUCUCCCUCCUAAGGAGGAGACUGCGGGUUCGAGUCUCAUACGGAACG, for which the yeast fitness is ≤ 0.5.

As for GAUCCGUUGGCGUAAUGGUGACGCGUCUCCCUCCUAAGGAGAAGACUGCGGGUUGGAGUCCCGUACGGAACG, the yeast fitness was 0.537.

Consider GAUCCGUUGGCGUAAUGGUGACGCGUCUACCUCCUAAGGAGAAGUCUGCGGGUUCGAGUCCCGUACGGAACG, for which the yeast fitness turned out to be 0.538.

On to GAUCCGUUGGCGUAAUGGUUACGCGUCUCCCUCAUAAGGAGAAGACUGCGGGUUCGAGUCUCGUUCGGAACG, for which the yeast fitness is ≤ 0.5.

In the case of GAUUCGUUGGCGUAAUGGUAACGCGUCACUCUCCUAAGGAGAAGACUGCGGGUUCGGGUCCCGUACGGAACG, the yeast fitness was 0.688.

As for GAUCCGUUGGCGUAAUGGUAUCGCGUCUCCCUCCUAAGGAGAAGACUGCGGGUACCAGUCCCGUACGGAACG, the yeast fitness was determined as 0.646.

With GAUACGUUGGCGUAAUGGGAACGCGUCUCCCUCCUAAGGAGAAGACUGCGGGUUCGAGUCCCGUACGGAACG, the yeast fitness was ≤ 0.5.

For the variant GAUCCGUUGGCGUAAUGGUAUCGCGUCUCCCUCCUAAGGAGGAGACUGCGGGUUCGAGUCCCGUACGGAACG, the yeast fitness is ≤ 0.5.

On to GAUGCGUAGGCAUAAUGGUAACGCGUCUCCCUCCUAAGGAGAAGACUACGGGUUCGAGUCCCGUACGGCACG, for which the yeast fitness turned out to be 0.544.

With GAUGCGUUGGCGUAAUGGUAACGCGUCUCCCUCCUAAGGAGAAGACUGCGGGUUCGAGUCCCGUACGGAACG, the yeast fitness was 0.838.

In the case of GAUGCGUUGGCGUAAUGGUAACGCGUCUCCCUCUUAAGGAGAAGACUGCGGGUUCGAGUCCCGUACGGAACG, the yeast fitness is ≤ 0.5.

GAUCCGUUGGCGUAAUGGUAGCGCGUCUUCCUCCUAAGGUGAAGACUGCGGGUUCGAGUCCCAUACGGUACG: the yeast fitness was ≤ 0.5.

Turning to GAUCCGUUGGCGUAAUGGUAGCGCGUCUCCCUCCUAAGGAAAGGACUGCGGGUUCGAGUCCCGUACGGAACG, the yeast fitness is ≤ 0.5.

Regarding GAUCCGUUGGCGUAAUGGUAACGCGUCUCCCUCCUAAGGAGAAGACUGCGGGUUCGCGUCCCGUACGGAACG, the yeast fitness was determined as 0.607.

In the case of GAUUCGUUGCCGUAAUGGUAACGCGUCUUCCACCUAAGGAGAUGACUGCGGGUUCGAGUCCCGUACGGAACG, the yeast fitness was ≤ 0.5.

Consider GAUCCGUUGGCGUAAUGGUACCGAGUCUCCCUACUAAGGAGAAGACUCCGGGUUCGAGUCCCGUACGGAACG, for which the yeast fitness was ≤ 0.5.

Turning to GAUCCGUUGGCGUAAUGGUAGCGCGUCUUCCUCCUAAGGUGAAGACUGCGGGUUCGAGUCCCGUACGGUACG, the yeast fitness stood at 0.59.

Turning to GAUCCGUUGGCGUAAUGGUAACGCGUCUCCCUCCUAAGGAGAAGCCUGCGGGUUCGAGUCCCGUACGGAACG, the yeast fitness came out at 0.933.

As to GAUACGUUGGCGUAAUGGUAACGCGUCUCCCUCAUAAGGAGACGAUUGCGGGUUCGAGUCCCGUACGGAACG, the yeast fitness was ≤ 0.5.

For GAUUCGUGGGCGUAAUGGUAACGCGUCUCCCUCCUAAGGAGAAGACUGCGGGUUGGAGUCCCGUACGAAACG, the yeast fitness was ≤ 0.5.

Regarding GAUCCGUUGGCGUAAUGGUAACGCGUCUCCCUCCUAAGGUGAAGACUACGGGUUCGAGUCCCGUACGGAACG, the yeast fitness is 0.681.

For GAUCCGUUGGCGUAAUGGUAGCGCGUCUUCCUCCUAAGGUGAAGACUGGGGGUUCGAGUCCCGUACGGAACG, the yeast fitness is ≤ 0.5.

Consider GAUUCGUUGGCGUAAUGGUAACGCCUCUCCCUCCUAAGGAGAAGACUGUGGGUUCGAGUCUCGUACGGAACG, for which the yeast fitness turned out to be 0.581.

Turning to GAUCCGUUGGCGUAAUGGUAACGCGUCUCCCUCCUAAGGGGAAGACUGCGGGUUCGAGUCCCGUACGGAACG, the yeast fitness was determined as 0.932.

With GAUCCGUUGGCGUAAUGGUAACGCGUCUCCCUCCUAGGGAGAAGACUGCGGGUUUGAGUCCCGUACGGAACG, the yeast fitness is ≤ 0.5.

GAUCCGUUGGCGUAAUGGUGACGCGUCUCCCUCCUAAGGAGAAGACUGUGGGUUCGAGUCCCGUACGGAACG: the yeast fitness is 0.605.

As to GAUCCGUUGGCGUAAUGGUAACGCGUCUCCCUCCUAAGGAGAAGCCUGCGGGUUAGAGUCCCGUACGGAACG, the yeast fitness was ≤ 0.5.

Regarding GAUCCGUUGGCGUAAUGGUAUCGCGUCUCCCUCCUAAGGAGAAGACUGCGGGUUCGAGUCCCGUACGGAACG, the yeast fitness is 0.686.

With GAUGCGUUGGCGUUAUGGUAACGCGUCUCCCUCCUAAGGAGAAGACUGCGGGUUCGAGUACCGUACGGAACG, the yeast fitness is ≤ 0.5.

Consider GAUCCGUUGGCGUAAUGGUAACGCGUCUCCCUCCUAAGGAGGGGACUGCAGGUUCGAGUCCCGUACGGAACG, for which the yeast fitness is 0.541.

For GAUACGUUGGCGUAAUGCUAACGCGUCUCCCUCCUAAGGAGAAGACAGCGGGUUUGAGUCCCGUACGGAACG, the yeast fitness worked out at 0.793.

GAUCCGUUGGCGUAAUGGUAACGCGUCUCCCUCCUAAGGUGAAGACUGCGGGUUCGAGUCCCGUCCGGAACG: the yeast fitness was ≤ 0.5.

Regarding GAUACGUUGGCGCAAUGGUAACGCGUCUCCCUCCUAAGGAGGAGACUGCGGGUUCGAGUCUCGUACGGAACG, the yeast fitness is ≤ 0.5.

GAUCCGUUGGCGUAAUGGUUACGCGUCUCCCUCCUAAGGAGAAGACUGCGGGAUCGAGUACCGUACGGAACG: the yeast fitness came out at 0.558.

With GAUGCGUUGGCGUAAUGGUAACGCGUCUCCCUCCUAAGGAGAAGACUGCGGGUUCAAAUCCCGUCCGGAACG, the yeast fitness is ≤ 0.5.

As to GAUCCGUUGGCGUAAUGGUAUCGCGUCUCCCUCCUAAGGAGAAGACUGCAGGUUCGAGUCCCGUACGGAACG, the yeast fitness was ≤ 0.5.

Take GAUCCGUUGGCGUAAUGGUACCGCGUCUUCCUCCUAAGGAGAAGACUGCGAGUUCGAGUCCCGUACGGAACG: the yeast fitness turned out to be 0.574.

With GAUCCGUUGGCGUAAUGGUAACGCGUCUCCCUCCUAAGGAGAAGACUGCGGGUUCGAGUCCCGUGCGGAACG, the yeast fitness was found to be 0.938.

Take GAUCCGUUGGCGUAAUGGUAACGCGUCUCCCUCCUAAGGAGAAGACUGCGGGUUCGAGUCCCGUUCGGAACG: the yeast fitness was determined as 0.812.

On to GAUCCGUUGGCGUAAUGGUAACGCGUCUCCCUCCUAGGGAGAAGACUGCGGGUUCGAGUCCCGUACGGAACG, for which the yeast fitness was found to be 0.659.

Turning to GAUCCGUUGGCGUAAUGGUACCGCGUCUCACUCCUAAGGAGAAGACUGAGGGUUCGAGUCCCGUACGGAACG, the yeast fitness is ≤ 0.5.

With GAUCCGUUGGCGUAAUGGUAACGCGUCUCCCUCCUCAGGAGAAGCCUGCGGGUUGGAGUCCAGUACGAAACG, the yeast fitness was ≤ 0.5.

Turning to GAUCCGUUGGCGUAAUGGUAGCGCGUCUCCCUCCUUAGGAGAAGACUGCGGGUUCGAGUCCCGUACGGAACG, the yeast fitness worked out at 0.624.

GAUCCGUUGGCGUAAUGGUAACGCGUCUCCCUCCUAAGGAGAAGUCUGCGGGUUCGAGUCCGGUACGGAACG: the yeast fitness was ≤ 0.5.

For GAUGCGUUGGCGUAAUGGUAACGCGUCUCCCUCCUAACGAGAAGUCUGCCGAUUCGAGUCCCGUACGGAACG, the yeast fitness is 0.849.

Regarding GAUCCGUUGGCGUAAUGGUAACGCGUCUCCCUCCUACGGAGAAGACUGCGGGUUCGCGUUCCGUACGGAACG, the yeast fitness is ≤ 0.5.

Regarding GAUCCGUUGGCGUAAUGGUUACGCGUCUCACUCCUUAGGAGAAGACUGCGGGUUCGAGUUCCGUACGGCACG, the yeast fitness was ≤ 0.5.

For GAUCCGUUGGCGUAAUGGUGACGCGUGUCCCUCCUAAGGAGAAGACUGCGGGUUCGAGUCCCGUACGGAACG, the yeast fitness was ≤ 0.5.

As to GAUGCGUUGGCGUAAUGGUAACGCGUCUCCCUCCUAAGGAGGAGUCUGCGGGUUCGAGUCCCGUAUGGAACG, the yeast fitness is ≤ 0.5.
